From PubChem
NALP3 yeast inh: NALP3 inhibition in yeast. Yeast reconstituted NLRP3/ASC/caspase-1, beta-gal luminescence, 24 h. inhibition, % at 10 µM. AID 2825. 330,000 compounds, 0.39% hits;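 active = inhibition of 50% or more; inactive = inhibition below 50%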
PolyA inh: blocks polyadenylation in yeast reporter cells; S. cerevisiae SKY197-pL101 polyadenylation reporter, beta-gal luminescence; efflux-impaired pdr1/pdr3 knockout yeast; score 100 = 6 SD above DMSO; activity score, % at 12 µM; 300,000 compounds, 0.02% hits; AID 1875;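 active = lowest replicate activity score at least 50, where 100 means six control SD above control mean; inconclusive = lowest score under 50 but half or more replicates reach 50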;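 also: yeast exposed to compound for 9 h at 30 °C; higher score means more reporter readthrough which indicates perturbed polyadenylation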
Calb FLC: C. albicans growth modulation with fluconazole | C. albicans CaCi-2 + fluconazole, Alamar Blue growth, 48 h | growth inhibition, % (concentration not given with the values) | 300,000 compounds, 0.57% hits | AID 1979;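 active = growth inhibition above about 58% in most replicates, limit read from the data, passing the limit was not always enough; inconclusive = exactly half the replicates above a set limit; inactive = most replicates below a set limit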;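 also: all wells also contain fluconazole at 8 µg/ml as a sub-toxic cotreatment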
T cruzi inh: blocks replication of Trypanosoma cruzi. 300,000 compounds, 1.4% hits. T. cruzi beta-gal in NIH3T3, luminescence, 90 h. AID 1885. inhibition, % (test concentration not listed);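 active = mean inhibition across valid replicates above about 55%, limit read from the data; inconclusive = mean below that limit but half or more replicates reach it; inactive = mean below it, under half of replicates reach it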;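 also: signal also drops with host cell toxicity which is not excluded here; higher percent means less beta-gal luminescence so fewer parasites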
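Assay system: NIH/3T3 host cells with β-galactosidase reporter T. cruzi; input: 5,000 host fibroblasts per well; compound: single 50 nL compound addition per well in DMSO; timing: ≥90 h infection period, 3 h prior cell attachment; measured by: GalScreen β-gal luminescence, detergent lysis, 60 min; evaluation: percent inhibition of parasite-derived β-gal signal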
L major viab: inhibitors of Leishmania major promastigote growth | inhibition, % at 10 µM | 200,000 compounds, 9% hits | AID 1063 | Leishmania major promastigotes, resazurin fluorescence viability; in the data active = inhibition above about 50%;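 also: promastigotes grown with compound for 44 hours at 28 °C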
NALP1 inh: blocks the NALP1 inflammasome reconstituted in yeast | S. cerevisiae NALP1/ASC/caspase-1 growth, X-gal OD620, 72 h | 280,000 compounds, 0.61% hits | AID 2071 | inhibition, % at 10 µM; in the data active = inhibition mostly above about 24%, no sharp cut-off; inactive = mostly below about 32%
Of the large screens only hits and unclear results are named; the others gave an inactive call. The full list was thinned out, with hits kept by preference.

O=C(N/N=C/c1ccc(Br)cc1)c1ccccc1-n1cccc1	L major viab 65.3
O=C(C1=C[C@@H](c2csc3ccccc23)C[C@@H](OCc2ccc(CO)cc2)O1)N1CCN(Cc2ccccc2)CC1	T cruzi inh 68.4, L major viab 50.6
COc1ccc2oc(C(=O)Nc3ccc(S(=O)(=O)N(C)C4CCN(C)CC4)cc3)c(C)c2c1	T cruzi inh 60 (no result: L major viab)
COc1ccc(S(=O)(=O)N2CCC(N3CCCCC3)CC2)cc1	L major viab 92
O=C(N/N=C/C1C(c2ccccc2)C1(Cl)Cl)c1cccc(Br)c1 (stereo not given)	none
O=C(C1CCCN1S(=O)(=O)c1cccc2cccnc12)N1CCn2c1nc1ccccc12 (stereo not given)	none
Oc1ccc(/C=N/Nc2ccc(C(F)(F)F)cn2)c(O)c1	Calb FLC 100 (no result: L major viab)
CN(C)c1ccc(/C=C/C(=O)c2cc(Cl)ccc2O)cc1	none (no result: NALP3 yeast inh, L major viab)
CSc1nnc(NC(=O)c2ccc(S(=O)(=O)N(C)C)cc2)s1	none
O=C(NNC(=O)c1cccs1)c1ccc(Cl)c(Cl)c1	none
CCN(CC)CC#CCC(C)(c1ccccc1)c1ccccc1	L major viab 94, NALP1 inh 31
CC(=O)N/C(=N\c1nc(C)cc(C)n1)Nc1ccccc1Cl	none (no result: L major viab)
CC(=O)N1N=C(c2ccccc2O)OC1(C)CC(=O)Nc1ccccc1 (stereo not given)	L major viab 60 (no result: NALP1 inh)
Cc1c(NC(=S)NC(=O)c2sc3ccccc3c2Cl)cccc1C(=O)O	none
O=C(CN1CCCCC1)N1CCc2ccccc21	none (no result: L major viab)
COC(=O)c1ccc(NC(=S)NC2CC3CCC2C3)cc1 (stereo not given)	L major viab 73.1
O=C(COc1ccccc1Br)N1CCN(C(=O)c2cccs2)CC1	none (no result: PolyA inh, Calb FLC, T cruzi inh, L major viab, NALP1 inh)
CC(C)Cn1c(-c2ccco2)csc1=Nc1cccnc1	L major viab 58
CN1C(=O)C2(c3ccccc31)N(C)CC(c1ccccc1)C21SC(=S)N(Cc2ccco2)C1=O (stereo not given)	L major viab 99
Cc1nc(C)n(CC(C)C(=O)N2CCN(S(=O)(=O)c3ccc(Cl)cc3)CC2)n1 (stereo not given)	none (no result: L major viab)
COc1ccc(C(=O)Nc2ccccc2C(=O)O)cc1Cl	L major viab 67
COc1cccc(NC(=O)Cn2c(=O)n(C)c(=O)c3sc4c(c32)COC(C)(C)C4)c1	none (no result: L major viab)
O=C(Nc1ccccc1)Nc1cccc(Cl)c1Cl	none
Cc1cc2ccccn2c1C(C[N+](=O)[O-])c1ccc(N(C)C)cc1 (stereo not given)	L major viab 89
N#C/C(=C\c1cccc([N+](=O)[O-])c1)C(=O)NCc1cccnc1	none
COc1ccccc1NC(=O)C1=C(C)Nc2nc(-c3cccs3)nn2C1c1cccnc1 (stereo not given)	L major viab 97
Cc1nnc(SCC(=O)Nc2ccc3c(c2)OCO3)n(N)c1=O	none
COc1ccc(S(=O)(=O)N2CCN(c3ccc4nnc(-c5ccc(F)cc5)n4n3)CC2)cc1	L major viab 98.6
Cc1ccc(S(=O)(=O)[N-]c2nc3ccccc3nc2-n2cc[n+](CCC(C)C)c2)cc1	L major viab 99.5
CCOCCn1c(N(C)Cc2ccccc2)nc2c1c(=O)[nH]c(=O)n2C	none
COc1ccc2cc(CN(Cc3ccco3)Cc3nnnn3C3CCCCC3)c(=O)[nH]c2c1	L major viab 96
O=C(NCc1nc2ccccc2[nH]1)C1=C[C@@H](c2ccc(Br)cc2)C[C@@H](OCCCCO)O1	none
O=C(Nc1nnc(-c2ccc3c(c2)CCCC3)o1)c1ccccc1Cl	none
O=C(CN1C(=O)NC2(CCCC2)C1=O)Nc1cc(Cl)ccc1N1CCCCC1	none (no result: L major viab)
CC1=C(C(=O)Nc2cccnc2)C(c2ccncc2)n2nnnc2N1 (stereo not given)	none (no result: NALP1 inh)
Oc1[nH]c2ccc(Br)cc2c1N=Nc1ccc(C(F)(F)F)cn1	T cruzi inh 75 (no result: NALP1 inh)
Oc1cccc(NC(=S)Nc2ccc(SC(F)F)cc2)c1	L major viab 61.5
Cc1ccc(C(=O)NC(=S)NNC(=O)c2ccccc2[N+](=O)[O-])cc1	Calb FLC 114 (no result: PolyA inh, T cruzi inh)
O=C1/C(=C/c2ccc(F)cc2)Oc2cc(OC(=O)N3CCOCC3)ccc21	none (no result: L major viab)
COc1ccc([N+](=O)[O-])cc1N(CC(O)CN1CCCCC1)S(=O)(=O)c1ccc(C)cc1 (stereo not given)	L major viab 55.9
Cc1ccc(-n2cc(C(=O)c3cc(Cl)ccc3O)cc(C#N)c2=O)cc1	none
COc1ccc(O)c(/C=N/n2c(-c3ccco3)csc2=Nc2cccnc2)c1	L major viab 91
N#C/C(=C/c1ccc(CNS(=O)(=O)c2ccccc2)o1)C(N)=O	L major viab 51
Cc1ccnc(N/N=C/c2ccccc2)n1	none
Clc1ccc(OCCn2ccnc2)cc1Cl	T cruzi inh 59 (no result: L major viab)
Nc1nnc(Cc2cccc(Br)c2)s1	none (no result: L major viab)
COc1cccc2sc(Nc3nc(-c4ccccn4)cs3)nc12	T cruzi inh 75, L major viab 100
Cc1cc(C)n(-c2nc(Nc3ccccc3C)nc(-n3nc(C)cc3C)n2)n1	T cruzi inh 69.9
CC(Oc1ccc(Br)cc1)C(=O)NC1CCN(Cc2ccccc2)CC1 (stereo not given)	T cruzi inh 58 (no result: Calb FLC, L major viab, NALP1 inh)
CC(=O)c1ccc(OCCn2cnc3ccccc32)cc1	Calb FLC inconclusive, L major viab 51.4
CCn1c(COc2ccc(=O)n(-c3ccccc3)n2)nnc1SCC(=O)OC	none
O=C(O)Cc1cn(Cc2cccc(Cl)c2)c2ccccc12	none
COc1ccc2c(c1)CC/C2=N\OC(=O)c1ccccc1C	none
C(=C\c1ccccc1)/CN1CCN(Cc2ccc3c(c2)OCO3)CC1	none (no result: L major viab)
COc1ccc(-c2cc(=O)n(CCC#N)[nH]2)cc1	L major viab 96
CNC(=O)c1cc2ncc(C(F)(F)F)cc2s1	none
O=C(NC(=S)Nc1ccccc1O)c1ccc(Cl)cc1Cl	Calb FLC 111.2
O=c1c2ccccc2ncn1-c1ccc([N+](=O)[O-])cc1[N+](=O)[O-]	T cruzi inh 63 (no result: Calb FLC, L major viab)
Nc1c(C(=O)NCc2ccc(F)cc2)c2nc3ccccc3nc2n1CCCN1CCOCC1	L major viab 100
COc1ccc(C(=O)Nc2ccccc2C(=O)NC(C)C)cc1OC	NALP1 inh 36
C=CCN1C=C/C(=C\C=C(C#N)C#N)c2ccccc21	L major viab 70
CC(Nc1nc(-c2ccccc2F)nc2ccccc12)c1ccccc1 (stereo not given)	none (no result: L major viab)
